Our source for the IC50 and EMR values is ChEMBL document CHEMBL1143731, “Synthesis and pharmacological testing of polyaminoquinolines as blockers of the apamin-sensitive Ca2+-activated K+ channel (SK(Ca))” (Bioorg Med Chem, 2007).

The IC50 is the concentration that gives 50% inhibition.

For assay [1], the target named is Small conductance calcium-activated potassium channel protein 3 (Rattus norvegicus, UniProt P70605). Kind of assay: Inhibition of SKca channel-mediated after-hypepolarization in rat sympathetic neurons. The format is cell-based, Sympathetic neuron. The gist of the method:
(§1)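 Rat sympathetic neurones (SK3 SKCa), short-term tissue culture. Action potentials evoked by depolarizing current pulses; afterhyperpolarization amplitude measured before, during and after compound applied in external solution at 2–4 concentrations, at least three neurones. Dequalinium reference in each assay. Hill fits with common Hill coefficient and maximum inhibition per assay gave IC50; EMR = test/dequalinium concentration for 50% AHP inhibition, by simultaneous weighted nonlinear least squares.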

The target of assay [2] is Small conductance calcium-activated potassium channel protein 3 (Rattus norvegicus) (UniProt P70605). The experiment in a line: Ratio of concentration drug to dequalinium to cause 50% inhibition of SKca channel-mediated after-hypepolarization in rat sympathetic neurons. It is filed as cell-based. As to conditions: Sympathetic neuron. The gist of the method:
as §1

The structures appear in SMILES notation.

Chain of Small conductance calcium-activated potassium channel protein 3 (Rattus norvegicus) (P70605 whole entry): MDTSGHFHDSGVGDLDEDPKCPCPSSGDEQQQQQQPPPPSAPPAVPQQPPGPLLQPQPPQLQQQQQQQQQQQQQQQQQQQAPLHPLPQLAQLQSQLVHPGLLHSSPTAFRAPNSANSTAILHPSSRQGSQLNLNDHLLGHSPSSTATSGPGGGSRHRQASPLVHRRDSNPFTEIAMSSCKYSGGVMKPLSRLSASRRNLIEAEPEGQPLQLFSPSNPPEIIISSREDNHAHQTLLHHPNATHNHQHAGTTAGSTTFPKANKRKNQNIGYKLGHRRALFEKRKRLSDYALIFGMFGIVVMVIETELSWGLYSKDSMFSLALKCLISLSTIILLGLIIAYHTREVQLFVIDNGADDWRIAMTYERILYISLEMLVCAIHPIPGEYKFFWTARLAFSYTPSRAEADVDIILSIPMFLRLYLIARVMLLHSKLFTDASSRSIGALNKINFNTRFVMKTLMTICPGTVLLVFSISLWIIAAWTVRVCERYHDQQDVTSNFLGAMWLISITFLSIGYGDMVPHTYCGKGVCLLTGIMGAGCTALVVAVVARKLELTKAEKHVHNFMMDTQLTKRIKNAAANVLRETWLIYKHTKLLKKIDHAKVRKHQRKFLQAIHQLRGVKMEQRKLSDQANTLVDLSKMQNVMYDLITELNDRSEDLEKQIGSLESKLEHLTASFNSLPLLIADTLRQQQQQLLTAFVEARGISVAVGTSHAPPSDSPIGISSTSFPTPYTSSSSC
Chain of Small conductance calcium-activated potassium channel protein 3 (P70605 whole entry): as above

For the compound `c1ccc2c(NCCCCCN(CCCNc3ccnc4ccccc34)c3cc(OCCCNc4ccnc5ccccc45)cc(OCCCNc4ccnc5ccccc45)c3)ccnc2c1`, the IC50 in assay [1] was 93 nM. For the same compound, the EMR in assay [2] turned out to be 0.17.

On to `NC(N)=NCc1ccc(/C=C\c2ccc(CN=C(N)N)cc2)cc1`, for which the IC50 in assay [1] was determined as 25000 nM.

For `c1cc(OCCCNc2ccnc3ccccc23)c(OCCCNc2ccnc3ccccc23)c(OCCCNc2ccnc3ccccc23)c1`, the IC50 in assay [1] stood at 130 nM. Moreover, in assay [2], the EMR amounted to 0.23.

As for `N=C(N)NCCCNC(=O)/C=C\C(=O)N(CCCCCCCCN)CCCNC(=N)N`, the IC50 in assay [1] was over 30000 nM.

On to `c1ccc2c(NCCCCCN(CCCNc3ccnc4ccccc34)Cc3cc(OCCCNc4ccnc5ccccc45)cc(OCCCNc4ccnc5ccccc45)c3)ccnc2c1`, for which, in assay [1], the IC50 was found to be 130 nM. For the same compound, the EMR in assay [2] turned out to be 0.23.

`Cc1cc(N)c2ccccc2[n+]1CCCCCCCCCC[n+]1c(C)cc(N)c2ccccc21`: the EMR in assay [2] was 1.

With `Nc1cc[n+](CCCC=C(CCCC[n+]2ccc(N)c3ccccc32)CCCC[n+]2ccc(N)c3ccccc32)c2ccccc12`, in assay [2], the EMR turned out to be 0.1.

Turning to `c1ccc2c(c1)c1cc[n+]2CCCCC[n+]2ccc(c3ccccc32)NCCCCCN1`, in assay [2], the EMR was determined as 0.003.

In the case of `CC[n+]1ccc(NCCCOc2cccc(OCCCNc3cc[n+](CC)c4ccccc34)c2OCCCNc2cc[n+](CC)c3ccccc23)c2ccccc21`, the IC50 in assay [1] was found to be 86 nM. Besides, in assay [2], the EMR turned out to be 0.16.

Turning to `c1ccc2c(NCCCNCc3cc(OCCCNc4ccnc5ccccc45)cc(OCCCNc4ccnc5ccccc45)c3)ccnc2c1`, the IC50 in assay [1] worked out at 360 nM. Further, in assay [2], the EMR was 0.48.

For `c1ccc2c(NCCCOc3ccc(CCNc4ccnc5ccccc45)cc3OCCCNc3ccnc4ccccc34)ccnc2c1`, the IC50 in assay [1] came to 270 nM. In addition, the EMR in assay [2] amounted to 0.31.

As to `N=C(N)NCCCNC(=O)/C=C/C(=O)N(CCCCCCCCN)CCCNC(=N)N`, the IC50 in assay [1] amounted to 27000 nM.

Take `NCCCCCCCCN(CCCNc1ccnc2ccccc12)C(=O)/C=C/C(=O)NCCCNc1ccnc2ccccc12`: the concentration for half-maximal inhibition (IC50) in assay [1] was determined as 490 nM. The EMR in assay [2] was found to be 0.59.

As for `c1ccc2c(NCCCNc3cc(OCCCNc4ccnc5ccccc45)cc(OCCCNc4ccnc5ccccc45)c3)ccnc2c1`, the IC50 in assay [1] is 220 nM. For the same compound, in assay [2], the EMR turned out to be 0.26.

`c1cc2cc(c1)C[n+]1ccc(c3ccccc31)NCc1ccc(cc1)CNc1cc[n+](c3ccccc13)C2`: in assay [2], the EMR was 0.01.

Turning to `N=C(N)NCCCNC(=O)/C=C/C(=O)N(CCCNC(=N)N)Cc1ccc(-c2ccc(CN)cc2)cc1`, the IC50 in assay [1] was 17000 nM. Also, in assay [2], the EMR amounted to 33.

With `N=C(N)NCc1ccc(/C=C\c2ccc(CNC(=N)N)cc2)cc1`, the EMR in assay [2] turned out to be 59.
